Tests used:
[1] = test system: PC-3; assay: Induction of apoptosis in human PC3 cells assessed as early apoptosis at 5 uM using annexin V/7-AAD by FACS analysis (reference value: 5 %); assay type: functional
Method in brief: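 Cells plated 24 h before treatment, then exposed 24 h to 0.5, 5, 15 or 50 μM compound (final DMSO 0.5%); vehicle controls included. Cells scraped and stained with annexin V-FITC and 7-AAD for 15 min on ice in the dark. Flow cytometry with 488 nm excitation, 10,000 gated cells. Early apoptosis was annexin V+/7-AAD−, late was annexin V+/7-AAD+.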

[2] = test system: BXPC-3; assay: Induction of apoptosis in human BxPC3 cells assessed as late apoptosis at 15 uM using annexin V/7-AAD by FACS analysis (reference value: 9 %); assay type: functional

CN1CCN(CCCc2ccc(C(c3ccccc3)C34CC5CC(CC(C5)C3)C4)cc2)CC1 (configuration not stated)
Activity [1]: 5%
Activity [2]: 26%

Source: ChEMBL document CHEMBL2202989, “New adamantane phenylalkylamines with σ-receptor binding affinity and anticancer activity, associated with putative antagonism of neuropathic pain” (J Med Chem, 2012)
